# High-throughput results deposited in PubChem by several laboratories.
# Tb MetRS inh: Trypanosoma brucei MetRS inhibition. purified T. brucei MetRS, ATP depletion, Kinase-Glo luminescence. inhibition, % at 11.9 µM. 360,000 compounds, 0.4% hits. AID 624268;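 active = inhibition above a per-plate cutoff of the control wells' mean inhibition plus 3 SD, cut at about 5.5% in these data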
#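 Test system – parasite MetRS enzyme · Reagent – substrates ATP, L-methionine and bulk Escherichia coli tRNA · Doses – 11.9 µM compound single dose, 0.9% DMSO · Times – 15 min enzyme-compound preincubation, 2 h reaction, 10 min detection, 25 °C · Signal – Kinase-Glo luminescence, ATP depletion format · Controls – DMSO-only wells as low control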
# PG9 binder: small molecules binding HIV-1 gp120 antibody PG9. TR-FRET gp120-PG9 antibody binding. inhibition, % at 6.7 µM. 360,000 compounds, 0.43% hits. AID 624416; in the data active = inhibition above about 8.5%
# Rin1 Abl inh: inhibitors of human Rin1-Abl protein interaction | P00519+Q13671 | TR-FRET Rin1/Abl binding, biochemical | inhibition, % at 7.35 µM | 360,000 compounds, 0.4% hits; in the data active = inhibition above about 5%, passing the limit was not always enough
# Rev-erbA mod: modulates human Rev-erb alpha binding to DNA; P20393; Rev-erbα–FITC-DNA binding, fluorescence polarization, 90 min; activity, % at 10 µM; 370,000 compounds, 0.79% hits; AID 1259318;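 active = activity above about 14%, limit read from the data; passing the limit was not always enough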
# Target sequence (P20393 whole entry, looked up): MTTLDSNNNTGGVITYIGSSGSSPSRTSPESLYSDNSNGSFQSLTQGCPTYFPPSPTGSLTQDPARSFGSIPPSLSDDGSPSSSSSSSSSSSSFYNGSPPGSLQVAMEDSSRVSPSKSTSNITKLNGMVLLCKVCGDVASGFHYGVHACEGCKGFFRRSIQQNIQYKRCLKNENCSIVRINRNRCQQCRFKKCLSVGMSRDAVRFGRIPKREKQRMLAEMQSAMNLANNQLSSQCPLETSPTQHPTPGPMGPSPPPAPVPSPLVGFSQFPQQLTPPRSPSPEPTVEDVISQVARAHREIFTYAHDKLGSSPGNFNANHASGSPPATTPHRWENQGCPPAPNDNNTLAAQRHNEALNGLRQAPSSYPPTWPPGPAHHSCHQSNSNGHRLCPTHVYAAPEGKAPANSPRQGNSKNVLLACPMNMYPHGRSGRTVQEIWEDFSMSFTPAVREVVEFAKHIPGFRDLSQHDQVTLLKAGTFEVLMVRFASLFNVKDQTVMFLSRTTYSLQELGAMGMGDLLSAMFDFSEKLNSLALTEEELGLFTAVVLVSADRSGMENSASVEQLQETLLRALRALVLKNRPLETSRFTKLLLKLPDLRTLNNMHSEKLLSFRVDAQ
# Rin1-Abl confirm: Rin1-Abl interaction inhibition confirmation | shares compounds with Rin1 Abl inh | TR-FRET Rin1-Abl binding, purified proteins | inhibition, % at 7.35 µM | 1,300 compounds, 49% hits | AID 602124
# GFP quencher: quenches GFP fluorescence, counter-screen for Rin1-Abl inhibitors; inhibition, % at 6.75 µM; AID 602125; inhibitors/quenchers counterscreen; shares compounds with Rin1 Abl inh; 1,300 compounds, 8.5% hits;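 note: ABL1-eGFP fusion protein alone without its partner RIN1-SBP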
# GFP quench dose: counter-screen for Rin1-Abl inhibitors: GFP quenchers, dose response. shares compounds with Rin1 Abl inh. 230 tested, under 10 active. IC50, µM. GFP fluorescence interference/quenching counterscreen; call rule not given here;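 note: ABL1-eGFP fusion protein alone without its RIN1 binding partner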
# Numbers stand for hits; – = inactive; · = not tested or not shown. A selection: hits, their analogues and other compounds. The true share with any hit is near 1.8%. Cut-off read from the data, not from the text of the source, unless noted: active = inhibition above about 6.5%; inactive = the rest.
SMILES,Tb MetRS inh,PG9 binder,Rin1 Abl inh,Rev-erbA mod,Rin1-Abl confirm,GFP quencher,others
C[C@H]1[C@@H](NCc2cccs2)CC[C@@]23CCCN2C(=O)CCC[C@@H]13,·,·,·,–,·,·,
CC(NC(=O)C(=O)c1cn(CC(=O)N2CCOCC2)c2ccccc12)c1ccccc1 (configuration not stated),–,–,18,–,–,–,
Cc1ccc(C)c(NC(=O)CN(C)C(=O)c2ccc(S(=O)(=O)N3CCCCCC3)cc2)c1,–,–,–,–,·,·,
Cc1cccc(C)c1NC(=O)CN(C)C(=O)CCc1nc2sc3c(c2c(=O)[nH]1)CCCC3,–,–,–,–,·,·,
COc1ccc(OC)c(NC(=O)COc2ccc(S(=O)(=O)NC(C)C)cc2)c1,–,–,7.4,–,–,–,
Cc1ccc2[nH]c(=O)c(C3C(C#N)=C(N)Oc4c3ccc3cccnc43)cc2c1 (configuration not stated),–,–,9.8,–,–,–,
COc1ccc(C(=O)NC(=S)Nc2cccnc2)cc1OC,–,–,8.9,–,–,–,
COC(=O)C[C@H]1CC[C@@H]2[C@@H](COc3ccc(NC(=O)C4CCCCC4)cc3C(=O)N2C)O1,·,·,·,–,·,·,
COC[C@H]1O[C@]2(c3ccccc3)CO[C@H]1[C@@H](/C=C/c1ccccc1)C2,·,·,·,–,·,·,
O=c1[nH]c(/C=C\c2ccc(O)c(O)c2)nc(O)c1[N+](=O)[O-],–,–,8.3,–,8.2,–,
Cc1cc(C)cc(Cn2cc(CN3CC(N4CCN(CCN(C)C)CC4)CS3(=O)=O)nn2)c1 (configuration not stated),–,–,·,–,·,·,
COC(=O)c1ccc(CNC(=O)c2ccc(OC)c(S(=O)(=O)NC3CC3)c2)cc1,–,–,–,–,·,·,
COc1cc(C2C=C(Nc3ccccc3)C(=O)N2c2ccccc2)ccc1O (configuration not stated),–,–,7.1,–,–,–,
COC(=O)c1sc(NC(=S)NC(=O)c2ccccc2)nc1C,–,–,–,–,·,·,
O=C(NCC(=O)N1CCN(Cc2ccccc2)CC1)c1ccccc1Cl,–,–,–,–,·,·,
Clc1ccc2nc(N3CCNCC3)nc(-c3ccccc3)c2c1,–,–,–,–,·,·,
COc1ccc(Cn2c(=O)[nH]c3cc(C(=O)NC4CCN(Cc5ccccc5)CC4)ccc32)cc1,–,–,12,–,16,–,
CN(C(=O)c1ccc(NC(=O)Cc2ccc(NC(=O)C3CCN(C(=O)C4CCCCC4)CC3)cc2)cc1)C1CC1,–,–,68,–,66,–,
CCCCCCC(=O)OCC(=O)c1ccc2c(c1)NC(=O)CO2,–,–,–,–,·,·,
Nc1ncnc2c1cnn2-c1ccccc1,–,–,–,–,·,·,
Cc1ccc(S(=O)(=O)N2CCN(C(=O)CSc3ccccn3)CC2)c(C)c1,–,–,8.2,–,–,–,
OCCNc1ncnc2c1sc1nc(N3CCOCC3)c3c(c12)CCC3,–,–,–,–,·,·,
CCOC(=O)C1=C(C)Nc2nnnn2C1c1ccc(OC)c(Br)c1 (configuration not stated),–,–,11,–,–,–,
COC(=O)CN1C(=O)[C@@H]2[C@H](C1=O)[C@@H]1CC(C(=O)OC)=C[C@@H](C(=O)OC)[C@@H]3C1=C(C(=O)[C@@]3(C)NC(=O)c1ccccc1)[C@@H]2C,–,–,14,–,–,–,
Cc1ccccc1NC(=O)C[C@H]1CC[C@H]2[C@@H](COc3ccc(NC(=O)Nc4ccccc4)cc3C(=O)N2C)O1,·,·,·,–,·,·,
SMILES,Tb MetRS inh,PG9 binder,Rin1 Abl inh,Rev-erbA mod,Rin1-Abl confirm,GFP quencher,others
Fc1ccc2[nH]c3c(N4CCN(c5ccccc5)CC4)ncnc3c2c1,–,–,–,–,·,·,
CCCCNC(=O)C1(C)CCCCN1C(=O)c1cc(C)n(C(C)(C)C)n1 (configuration not stated),–,–,–,–,·,·,
Cc1ccc(S(=O)(=O)N2C[C@H]3[C@H]4C(=O)N(c5ccccc5)C(=O)[C@H]4CC(=O)[C@H]3[C@@H]2c2cccc3ccccc23)cc1,–,–,48.0,–,–,–,
COc1ccc(NC(=O)c2cc(-c3ccncc3)nc3ccc(Br)cc23)cc1OC,–,–,8.8,–,·,·,
CC(=O)c1cccc(NC(=O)CCc2nnc3ccc(N4CCN(C)CC4)nn23)c1,–,–,–,–,·,·,
CCCCN(C)C(=O)c1ccc2c(c1)S(=O)(=O)c1ccccc1C2=O,–,–,10,–,–,–,
Cn1c(=O)c2c(nc(CN3CCN(C(=O)c4ccco4)CC3)n2Cc2cccc(Cl)c2)n(C)c1=O,–,–,7.1,–,–,–,
Cc1ccccc1-c1ccc2c(c1)[C@@H]1C[C@H](N(C)C(=O)Nc3ccccc3)[C@H]([C@H](C)O)CN1CC2,·,–,·,–,·,·,
CC(C)Cn1c(SC(C)C(=O)Nc2ccc3c(c2)OCCO3)nc2ccccc2c1=O (configuration not stated),–,–,–,–,·,·,
Cc1ccc(Cl)cc1N1C(=O)CC(C)(C)CC1=O,–,–,7.2,–,–,–,
CCNC(=S)Nc1cccc(S(=O)(=O)Nc2ccccc2OC)c1,–,–,–,–,·,·,
NC(CO)C(=O)NNCc1ccc(O)c(O)c1O (configuration not stated),–,–,37,–,29,–,
O=C(Nc1ccc(F)cc1)Nc1cnccn1,–,–,–,–,·,·,
O=C(C1CCCN1S(=O)(=O)c1ccc([N+](=O)[O-])cc1)N1CCc2ccccc2C1 (configuration not stated),·,·,·,–,·,·,
CN(C(=O)c1ccc(NC(=O)Cc2ccc(NC(=O)C3CCCN(C(=O)C4CCCC4)C3)cc2)cc1)C1CC1 (configuration not stated),–,–,13,–,19,–,
CNC(=S)N(CCc1ccc(S(N)(=O)=O)cc1)C1CC(=O)N(c2ccccc2F)C1=O (configuration not stated),–,–,–,–,·,·,
CNc1nc(NCc2ccccc2)c2ccccc2n1,–,–,–,–,·,·,
COc1ccc(COC(=O)C2=C(C)NC(=O)NC2c2cccc(OC)c2OC)cc1 (configuration not stated),–,–,7.2,–,–,–,
Cc1cc(S(=O)(=O)N2CCN(C(=O)CCC(=O)N3CCOCC3)CC2)ccc1Br,–,–,16,–,21,–,GFP quench dose=–
COc1cc(S(=O)(=O)Nc2ccccc2)ccc1NC=O,–,–,5.4,–,–,–,
CCn1cc(C(=O)NCCCOC(C)C)c(=O)c2cc(S(=O)(=O)N3CCC(C)CC3)ccc21,–,–,13,–,–,–,
CC(=O)C1=C(C)OC2(O)c3ccccc3C(=O)C12O (configuration not stated),–,–,18,–,18,–,GFP quench dose=–
CC(=NNC(=O)CSc1nnc(-c2ccccc2)n1-c1ccccc1)c1ccc2ccccc2c1,·,·,·,–,·,·,
CC(C)CC1NC(=O)c2ccccc2-n2c1nc1ccccc1c2=O (configuration not stated),·,–,·,–,·,·,
Cc1cccc(N(Cc2ccccc2)C(=O)Cc2ccc(S(=O)(=O)N3CCOCC3)s2)c1,–,–,14,–,26,–,GFP quench dose=–
NS(=O)(=O)c1cccc(NC(=O)c2ccc(NS(=O)(=O)c3cccc([N+](=O)[O-])c3)cc2)c1,–,–,–,–,·,·,
